Measured values from PMC9929485 (International Journal for Parasitology: Drugs and Drug …, 2023).

Assays:
T. gondii tachyzoites [1] = assay: ATP level in tachyzoites; assay type: cell-based, Toxoplasma gondii RH strain; settings: 1 or 5 μM, 8 or 24 h, P ≤ 0.05
Summary of the method: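 Infected Vero cultures were exposed to 1 or 5 μM test compound in DMEM for 8 or 24 h. Tachyzoites were then isolated, purified and lysed, and ATP was measured and expressed as μmol/L. Three independent experiments were run.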

T. gondii tachyzoites [2] = assay: ROS production assay; assay type: cell-based, Toxoplasma gondii RH strain; settings: 1 or 5 μM, dose-dependent
Summary of the method: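 Infected Vero cultures were treated with 1 or 5 μM test compound or left untreated. Then 2 × 10^6 tachyzoites were isolated and PBS-washed. They were loaded with 7.5 μM CMH2DCFDA for 10 min, washed three times and resuspended in PBS. Fluorescence was read at excitation 488 nm and emission 525 nm. Triplicate experiments.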

[3] = test system: T. gondii tachyzoites in Vero cells; assay: Plaque assay; assay type: cell-based, Toxoplasma gondii RH strain
Summary of the method: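 Proliferation arm: Vero monolayers were infected with 2 × 10^4 tachyzoites per well for 8 h, then given 0.625–10.0 μM test compound in DMEM with 1% FBS for 24 h. Invasion arm: tachyzoites were pre-exposed to compound, then allowed to infect Vero cells for 2 h. Drug-free controls were included. After 48, 72 or 96 h, cells were PBS-washed, fixed in 4% paraformaldehyde and stained with crystal violet for 10 min. PVs per field and parasites per PV were counted in ≥20 random fields per well (40× objective).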

T. gondii tachyzoites [4] = assay: Anti-proliferation activity by qPCR; assay type: cell-based, Toxoplasma gondii RH strain
Summary of the method: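 Vero monolayers in 6-well plates were infected with 2 × 10^5 tachyzoites per well. After 8 h, test compound (0.625–10.0 μM) or azithromycin was added in DMEM with 1% FBS for 24 h, with a drug-free negative control. Total DNA was extracted and the 529 bp repeat quantified by qPCR. EC50 and therapeutic index were calculated. Values are mean ± SD of at least three independent experiments.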

Cytotoxicity assay = assay type: cell-based; settings: African green monkey, Vero cells
Summary of the method: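 Vero cells were seeded at 1 × 10^4 per well, grown to monolayer, then exposed for 24 h to 0.78125–100 μM test compound in DMEM with 1% FBS (DMSO <1% v/v), with an untreated control. Viability was read by CCK-8 (1 h, absorbance 450 nm). Survival % = (treated − blank)/(control − blank) × 100. Triplicate independent experiments.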

[5] = test system: T. gondii tachyzoites in Vero cells; assay: Transmission electron microscopy; assay type: cell-based, Toxoplasma gondii RH strain; settings: 5 μM
Summary of the method: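 Vero cells in T25 flasks were infected with 2 × 10^6 tachyzoites for 8 h, then cultured with 5 μM test compound for 8 or 24 h. Cells were detached with TrypLE (2 min), PBS-washed and fixed in 2.5% glutaraldehyde (4 °C, 12 h). Post-fixation used 1% osmium in the dark for 1.5 h. Samples were dehydrated through alcohol and acetone and embedded in Epon. Ultrathin sections were stained with uranyl acetate/lead citrate and examined by TEM.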

T. gondii tachyzoites [6] = assay: In vivo activity against T. gondii in infected mice; parameters: species or system Toxoplasma gondii RH strain in BALB/c mouse; settings: 20 mg/kg intraperitoneal once a day for 7 days, P ≤ 0.05
Summary of the method: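 BALB/c mice were infected ip with 1 × 10^3 RH tachyzoites. Treatment started 4 h later, ip once daily for 7 days: test compound 20 mg/kg·bw, azithromycin 50 mg/kg·bw (positive control) or PBS. One mL of ascites was aspirated, washed and centrifuged, and DNA extracted. Parasites were quantified by PCR against a standard curve of serially diluted RH tachyzoite DNA (3.00 × 10^6 to 3.00 × 10^3/mL).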

T. gondii tachyzoites [7] = assay: Anti-invasion assessment by qPCR; assay type: cell-based, Toxoplasma gondii RH strain
Summary of the method: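 Vero monolayers were preincubated with 0.625–10.0 μM test compound in DMEM with 1% FBS. Controls were 11.5 μM azithromycin (positive) and no drug (negative). Then 2 × 10^6 fresh tachyzoites were added per well for 2 h. Cells were washed twice with DPBS and kept in DMEM for 24 h. DNA was extracted and the T. gondii 529 bp repeat quantified by qPCR. Inhibition rate is relative to untreated control, from triplicate independent experiments.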

Safety assay in mice = assay type: in vivo, mouse; settings: 5, 10 or 20 mg/kg intraperitoneal, over 7 days
Summary of the method: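 BALB/c mice received test compound ip once daily for 7 days at 5, 10 or 20 mg/kg. It was formulated at 2 mg/mL in saline with 10% ethanol and 10% Cremophor EL. Controls received solvent alone or PBS. Clinical toxicity was monitored during dosing and for a further 23 days.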

T. gondii tachyzoites [8] = assay: Mitochondrial membrane potential; assay type: cell-based, Toxoplasma gondii RH strain; settings: 1 or 5 μM, 8 or 24 h, P ≤ 0.05
Summary of the method: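 Tachyzoites inside Vero monolayers were treated with 1 or 5 μM test compound in DMEM for 8 or 24 h. After a PBS wash, cultures were stained with 50 nM MitoTracker Red CMXRos for 20 min. Fluorescence was read on a microplate reader. Triplicate experiments.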

[9] = Pharmacokinetics in mouse plasma; assay type: in vivo; settings: female, BALB/c, ip, 20 mg/kg
Summary of the method: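 Test compound was formulated at 2 mg/mL in saline with 10% ethanol and 10% Cremophor EL. It was given ip at 20 mg/kg to 9 female BALB/c mice. Blood was sampled at 0, 0.083, 0.25, 0.5, 1, 2, 4, 8, 12 and 24 h and centrifuged at 3000 rpm for 10 min; plasma was stored at −20 °C. The PK model was selected by minimum AIC. Parameters are mean ± SD (n = 3).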

Compound: CCCCCCCc1cc(O)c2ccccc2[n+]1[O-] [HQNO, 2-Heptyl-4-hydroxyquinoline N-oxide]
- ATP levels in parasites vs control (T. gondii tachyzoites [1]): significant dose-dependent decreases
- ROS levels in T. gondii vs control (T. gondii tachyzoites [2]): increase
- tachyzoite growth (plaques formed) ([3]; 0.625–10 μM, after 6 days of incubation): dose-dependent inhibition
- average number of tachyzoites within the PVs ([3]; P ≤ 0.05): decreased
- invasion and proliferation ability of T. gondii (plaque) ([3]; after 48 h, 72 h, 96 h of incubation, P ≤ 0.05): significantly reduced
- PV number vs control ([3]; pre- and post-infection, P ≤ 0.05): decreased significantly
- T. gondii tachyzoite intracellular proliferation vs control (T. gondii tachyzoites [4]; 0.625–10 μM, concentration-dependent, P ≤ 0.05): significantly (P ≤ 0.05) inhibited
- IC50 at 24 h (Cytotoxicity assay): 33.4 µM
- ultrastructure of T. gondii mitochondria (TEM) ([5]; 8 h): swollen
- ultrastructure of T. gondii (TEM) ([5]; 24 h): parasite death
- effect on mitochondria of host cells around PVs (TEM) ([5]; Vero host cells): does not affect
- parasite burden in mouse peritoneum (T. gondii tachyzoites [6]): significantly decreased
- T. gondii invasion vs control (T. gondii tachyzoites [7]; 0.625–10 μM, P ≤ 0.05): significantly inhibited
- clinical toxicity in mice (Safety assay in mice): no obvious clinical toxicity
- ΔΨm in parasites vs control (T. gondii tachyzoites [8]): significant dose-dependent decreases
- AUC(0-inf) [9]: 3880 ± 308 ng·h/mL
- AUC(0-t) [9]: 3860 ± 301 ng·h/mL
- MRT inf [9]: 1.62 ± 0.464 h
- MRT last [9]: 1.56 ± 0.446 h
- Tmax [9]: 4.98 min
- half-life [9]: 1.43 ± 0.393 h
- k el [9]: 0.000135 s⁻¹

Compound: CC[C@H]1OC(=O)[C@H](C)[C@@H](O[C@H]2C[C@@](C)(OC)[C@@H](O)[C@H](C)O2)[C@H](C)[C@@H](O[C@@H]2O[C@H](C)C[C@H](N(C)C)[C@H]2O)[C@](C)(O)C[C@@H](C)CN(C)[C@H](C)[C@@H](O)[C@]1(C)O [azithromycin]
- inhibition rate on intracellular proliferation of T. gondii tachyzoites (T. gondii tachyzoites [4]; positive control drug, 24 h, qPCR): 37.50%
- inhibition at 11.5 µM (T. gondii tachyzoites [7]; Toxoplasma gondii, read-out: anti-invasion inhibition rate): 54%
